Experimental data reported in ChEMBL document CHEMBL4184245, “Multiple-step, one-pot synthesis of 2-substituted-3-phosphono-1-thia-4-aza-2-cyclohexene-5-carboxylates and their corresponding ethyl esters” (Bioorg Med Chem Lett, 2018).
Calls of active or inactive are those of the source. The rule behind the calls is not given here.

Experiments:
RG2 [1] = assay: Induction of autophagy in rat RG2 cells assessed as increase in LC3-II level at 10 uM pre-incubated for 15 mins before bafilomycin-A1 addition and further incubated for 4 hrs by Western blotting method; format: functional, cell-based
RG2 [2] = assay: Induction of autophagy in rat RG2 cells assessed as increase in LC3-II level at 100 uM pre-incubated for 15 mins before bafilomycin-A1 addition and further incubated for 4 hrs by Western blotting method; format: functional, cell-based
RG2 [3] = assay: Induction of autophagy in rat RG2 cells assessed as optimum compound level causing increase in LC3-II level pre-incubated for 15 mins before bafilomycin-A1 addition and further incubated for 4 hrs by Western blotting method; format: functional
Method in brief: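 Cells were tested at 1, 10 and 100 μM. The optimum concentration for autophagy stimulation was estimated from these few levels in preliminary single-series experiments.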

[4] = Apparent permeability of the compound across apical side to basolateral side in human Caco2 cells at 10 uM incubated for 2 hrs by LC-MS/MS method; format: ADME, cell-based; details: Caco-2
Method in brief: (§1)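 Permeability was measured across Caco-2 epithelial monolayers.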

[5] = Apparent permeability of the compound across basolateral to apical side in human Caco2 cells at 10 uM incubated for 2 hrs by LC-MS/MS method; format: ADME, cell-based; details: Caco-2; method in brief: as §1
[6] = Efflux ratio in human Caco2 cells at 10 uM incubated for 2 hrs by LC-MS/MS method; format: ADME, cell-based; details: Caco-2

SMILES | Papp A→B at 2 h, 10 µM [4] | Papp B→A at 2 h, 10 µM [5] | efflux ratio at 2 h, 10 µM [6] | Activity (RG2 [1]) | Activity (RG2 [2]) | Activity (RG2 [3])
O=C(O)C1=CSC[C@@H](C(=O)O)N1 |  |  |  | Active | Active | 
CCCCCCC1=C(P(=O)(O)O)N[C@H](C(=O)OCC)CS1 | < 0.01 ×10⁻⁶ cm/s | < 0.01 ×10⁻⁶ cm/s |  |  |  | 1 to 10 µM
CC(C)C1=C(P(=O)(O)O)N[C@H](C(=O)O)CS1 |  |  |  | Active | inactive | 
CCOC(=O)[C@@H]1CSC=C(C(=O)O)N1 | < 0.01 ×10⁻⁶ cm/s | < 0.01 ×10⁻⁶ cm/s |  |  |  | 
CCOC(=O)[C@@H]1CSC(CC)=C(C(=O)O)N1 |  |  |  |  |  | >10 µM

The next lines start with results.

Papp A→B at 2 h, 10 µM [4] | Papp B→A at 2 h, 10 µM [5] | efflux ratio at 2 h, 10 µM [6] | SMILES | Activity (RG2 [1]) | Activity (RG2 [2]) | Activity (RG2 [3])
1.1 ×10⁻⁶ cm/s | 0.35 ×10⁻⁶ cm/s | 0.33 | CCCCC1=C(P(=O)(O)O)N[C@H](C(=O)O)CS1 |  |  | 
< 0.01 ×10⁻⁶ cm/s | < 0.01 ×10⁻⁶ cm/s |  | CCCCC1=C(P(=O)(O)O)N[C@H](C(=O)OCC)CS1 |  |  | 
< 0.01 ×10⁻⁶ cm/s | < 0.01 ×10⁻⁶ cm/s |  | CCCCCCC1=C(P(=O)(O)O)N[C@H](C(=O)O)CS1 |  |  | 
